Laboratory results reported in ChEMBL document CHEMBL1926538, “3,5-Disubstituted-thiazolidine-2,4-dione analogs as anticancer agents: design, synthesis and biological characterization” (Eur J Med Chem, 2012).
Calls of active or inactive are those of the source. The calls are words filed in the database; no cut-off is given here.

How the values were obtained:
[1] = biological target: Serine/threonine-protein kinase Chk2 (Homo sapiens) (UniProt O96017); assay: Inhibition of CHK2 at 10 uM
[2] = test system: U-937; assay: Induction of apoptosis in human U937 cells assessed as early apoptotic cells at 10 uM after 18 hrs by annexinV-propidium iodide staining-based flow cytometric analysis (reference value: 4.3%); format: functional
[3] = test system: U-937; assay: Induction of apoptosis in human U937 cells assessed as necrotic cells at 10 uM after 6 hrs by annexinV-propidium iodide staining-based flow cytometric analysis (reference value: 1.2%); format: functional
[4] = biological target: Tyrosine-protein kinase SYK (Homo sapiens) (UniProt P43405); assay: Inhibition of SYK at 10 uM
[5] = test system: DU-145; assay: Inhibition of PI3K-mediated Akt phosphorylation in human DU145 cells at 10 to 20 uM after 24 hrs by Western blot analysis; format: cell-based
Method in brief: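 DU145 cells were grown in RPMI 1640 with 10% FBS and treated for 24 h at the indicated concentrations. Lysates were immunoblotted with phospho-Akt (Ser473) primary antibody (1:1000) and HRP secondary (1:2000), then detected by chemiluminescence. α-Tubulin reprobing checked loading.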

[6] = biological target: RAF proto-oncogene serine/threonine-protein kinase (Homo sapiens) (UniProt P04049); assay: Inhibition of raf-mediated ERK phosphorylation in human U937 cells at 3 uM after 1 hr by Western blot analysis; format: cell-based; conditions: U-937
RAF proto-oncogene serine/threonine-protein kinase (Homo sapiens), sequence (P04049 whole entry): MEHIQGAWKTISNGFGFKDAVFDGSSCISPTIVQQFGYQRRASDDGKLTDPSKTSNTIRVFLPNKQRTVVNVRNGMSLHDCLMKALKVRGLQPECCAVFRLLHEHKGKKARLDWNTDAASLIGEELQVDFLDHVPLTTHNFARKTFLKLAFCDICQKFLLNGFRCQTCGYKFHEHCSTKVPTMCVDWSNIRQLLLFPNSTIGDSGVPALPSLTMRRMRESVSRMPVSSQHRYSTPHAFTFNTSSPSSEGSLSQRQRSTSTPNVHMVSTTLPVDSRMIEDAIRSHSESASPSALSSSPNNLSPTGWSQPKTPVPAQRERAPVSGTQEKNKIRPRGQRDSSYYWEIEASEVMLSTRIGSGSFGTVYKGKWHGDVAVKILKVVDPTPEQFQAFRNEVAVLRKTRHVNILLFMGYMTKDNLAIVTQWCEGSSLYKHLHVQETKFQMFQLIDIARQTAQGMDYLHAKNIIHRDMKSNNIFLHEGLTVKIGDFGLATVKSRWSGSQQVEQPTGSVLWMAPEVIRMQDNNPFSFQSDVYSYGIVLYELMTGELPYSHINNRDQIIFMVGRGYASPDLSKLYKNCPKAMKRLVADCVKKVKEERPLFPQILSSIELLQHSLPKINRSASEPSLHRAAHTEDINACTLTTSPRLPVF
Method in brief: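 Cells in RPMI 1640 with 10% heat-inactivated FBS, 37 °C, 5% CO2; treated in growing medium (DU145 24 h; U937 1 h at 5 × 10⁵/mL). Lysed by sonication in SDS sample buffer with protease inhibitors plus 1 mM orthovanadate and pyrophosphate, boiled 5 min. Blots blocked in 5% milk, primary antibodies 1:1000 overnight at 4 °C, HRP secondary 1:2000, chemiluminescence; α-tubulin loading control.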

[7] = test system: U-937; assay: Induction of apoptosis in human U937 cells assessed as viable cells at 10 uM after 18 hrs by annexinV-propidium iodide staining-based flow cytometric analysis (reference value: 87.2%); format: functional; conditions: U-937, 18 h, read-out: Activity
[8] = biological target: Fibroblast growth factor receptor 1 (Homo sapiens) (UniProt P11362); assay: Inhibition of FGFR1 at 10 uM
Fibroblast growth factor receptor 1 (Homo sapiens), sequence (P11362 22-822 limits assumed): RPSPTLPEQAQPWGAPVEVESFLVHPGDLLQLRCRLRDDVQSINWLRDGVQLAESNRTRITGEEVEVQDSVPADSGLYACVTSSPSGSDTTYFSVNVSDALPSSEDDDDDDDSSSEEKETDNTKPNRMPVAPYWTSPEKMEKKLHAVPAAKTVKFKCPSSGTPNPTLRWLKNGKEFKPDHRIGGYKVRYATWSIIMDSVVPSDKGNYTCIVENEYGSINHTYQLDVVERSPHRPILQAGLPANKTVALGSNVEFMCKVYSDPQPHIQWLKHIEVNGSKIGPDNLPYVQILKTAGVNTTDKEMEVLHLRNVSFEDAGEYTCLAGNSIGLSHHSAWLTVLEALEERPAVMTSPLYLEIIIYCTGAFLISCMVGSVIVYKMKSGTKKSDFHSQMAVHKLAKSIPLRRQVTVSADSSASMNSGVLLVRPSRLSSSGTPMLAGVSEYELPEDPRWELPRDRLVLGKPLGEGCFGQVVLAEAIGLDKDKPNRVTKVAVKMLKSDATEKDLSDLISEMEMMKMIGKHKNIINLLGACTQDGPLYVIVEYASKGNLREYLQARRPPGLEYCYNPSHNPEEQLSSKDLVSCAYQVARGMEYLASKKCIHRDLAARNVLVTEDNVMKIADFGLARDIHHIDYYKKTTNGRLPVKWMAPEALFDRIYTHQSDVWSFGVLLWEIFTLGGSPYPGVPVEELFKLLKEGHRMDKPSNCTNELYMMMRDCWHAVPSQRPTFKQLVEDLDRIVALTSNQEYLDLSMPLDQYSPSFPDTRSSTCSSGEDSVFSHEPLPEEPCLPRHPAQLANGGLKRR

[9] = test system: U-937; assay: Cell cycle arrest in human U937 cells assessed as accumulation at S-phase at 15 uM after 24 hrs by propidium iodide staining-based flow cytometric analysis; format: functional
Method in brief: (§1)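 Cells cultured in RPMI 1640 with 10% FBS and treated 24 h at the indicated concentrations. Stained with propidium iodide for 4 h at 4 °C in the dark. Flow cytometry gave the percentage of cells in G₀/G₁, S, G₂/M and sub-G₁ phases.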

[10] = biological target: Mitogen-activated protein kinase 3 (Homo sapiens) (UniProt P27361); assay: Inhibition of Erk1 at 10 uM
[11] = biological target: MAP kinase p38 (Homo sapiens) (UniProt O15264+Q15759+Q16539+P53778); assay: Inhibition p38 phosphorylation in human U937 cells at 1 to 10 uM after 1 hr by Western blot analysis; format: cell-based; conditions: U-937
Method in brief: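 p38 blot in U937: cells at 5 × 10⁵/mL in RPMI 1640 plus 10% FBS, exposed 1 h, sonicated in SDS sample buffer containing phosphatase inhibitors, boiled; immunoblot with primary antibody overnight at 4 °C, HRP secondary, chemiluminescent detection.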

[12] = biological target: RAC-beta serine/threonine-protein kinase (Homo sapiens) (UniProt P31751); assay: Inhibition of AKT2 at 10 uM
RAC-beta serine/threonine-protein kinase (Homo sapiens), sequence (P31751 whole entry): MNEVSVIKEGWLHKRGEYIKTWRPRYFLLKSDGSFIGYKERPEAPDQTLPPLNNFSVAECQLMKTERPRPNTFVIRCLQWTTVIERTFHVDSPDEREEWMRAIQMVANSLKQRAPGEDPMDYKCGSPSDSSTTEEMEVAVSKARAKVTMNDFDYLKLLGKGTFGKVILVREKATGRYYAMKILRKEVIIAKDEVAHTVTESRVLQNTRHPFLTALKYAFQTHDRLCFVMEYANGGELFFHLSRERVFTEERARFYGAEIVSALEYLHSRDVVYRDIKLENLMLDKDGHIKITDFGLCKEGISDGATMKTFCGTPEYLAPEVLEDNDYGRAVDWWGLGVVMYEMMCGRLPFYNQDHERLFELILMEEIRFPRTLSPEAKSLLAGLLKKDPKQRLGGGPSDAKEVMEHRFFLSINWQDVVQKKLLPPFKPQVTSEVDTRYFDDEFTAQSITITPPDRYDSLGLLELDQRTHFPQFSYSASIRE

[13] = test system: U-937; assay: Induction of apoptosis in human U937 cells assessed as early apoptotic cells at 3 uM after 3 hrs by annexinV-propidium iodide staining-based flow cytometric analysis (reference value: 2.8%); format: functional
[14] = test system: DU-145; assay: Induction of apoptosis in human DU145 cells assessed as late apoptotic cells at 20 uM after 24 hrs by annexinV-propidium iodide staining-based flow cytometric analysis (reference value: 5.1%); format: functional
[15] = biological target: Casein kinase I isoform delta (Homo sapiens) (UniProt P48730); assay: Inhibition of Ckld at 10 uM
Casein kinase I isoform delta (Homo sapiens), sequence (P48730 whole entry, looked up, canonical isoform): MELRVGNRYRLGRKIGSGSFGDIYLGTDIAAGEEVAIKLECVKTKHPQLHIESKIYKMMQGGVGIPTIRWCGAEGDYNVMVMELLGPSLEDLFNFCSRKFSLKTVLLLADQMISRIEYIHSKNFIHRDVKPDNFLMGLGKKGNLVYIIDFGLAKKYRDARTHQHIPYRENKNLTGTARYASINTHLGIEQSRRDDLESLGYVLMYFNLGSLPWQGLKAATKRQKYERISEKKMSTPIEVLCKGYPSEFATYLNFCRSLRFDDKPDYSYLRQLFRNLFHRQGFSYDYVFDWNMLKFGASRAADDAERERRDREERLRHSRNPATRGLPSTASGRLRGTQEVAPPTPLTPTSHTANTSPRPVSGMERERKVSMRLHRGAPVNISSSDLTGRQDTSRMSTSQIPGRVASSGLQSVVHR

[16] = test system: U-937; assay: Induction of apoptosis in human U937 cells assessed as late apoptotic cells at 3 uM after 6 hrs by annexinV-propidium iodide staining-based flow cytometric analysis (reference value: 13.8%); format: functional
[17] = test system: U-937; assay: Induction of apoptosis in human U937 cells assessed as early apoptotic cells at 10 uM after 3 hrs by annexinV-propidium iodide staining-based flow cytometric analysis (reference value: 2.8%); format: functional
[18] = test system: U-937; assay: Induction of apoptosis in human U937 cells assessed as viable cells at 10 uM after 6 hrs by annexinV-propidium iodide staining-based flow cytometric analysis (reference value: 80.3%); format: functional; conditions: U-937, 6 h, read-out: Activity
[19] = biological target: Insulin receptor (Homo sapiens) (UniProt P06213); assay: Inhibition of INSR at 10 uM
Insulin receptor (Homo sapiens), sequence (P06213 28-758 limits assumed): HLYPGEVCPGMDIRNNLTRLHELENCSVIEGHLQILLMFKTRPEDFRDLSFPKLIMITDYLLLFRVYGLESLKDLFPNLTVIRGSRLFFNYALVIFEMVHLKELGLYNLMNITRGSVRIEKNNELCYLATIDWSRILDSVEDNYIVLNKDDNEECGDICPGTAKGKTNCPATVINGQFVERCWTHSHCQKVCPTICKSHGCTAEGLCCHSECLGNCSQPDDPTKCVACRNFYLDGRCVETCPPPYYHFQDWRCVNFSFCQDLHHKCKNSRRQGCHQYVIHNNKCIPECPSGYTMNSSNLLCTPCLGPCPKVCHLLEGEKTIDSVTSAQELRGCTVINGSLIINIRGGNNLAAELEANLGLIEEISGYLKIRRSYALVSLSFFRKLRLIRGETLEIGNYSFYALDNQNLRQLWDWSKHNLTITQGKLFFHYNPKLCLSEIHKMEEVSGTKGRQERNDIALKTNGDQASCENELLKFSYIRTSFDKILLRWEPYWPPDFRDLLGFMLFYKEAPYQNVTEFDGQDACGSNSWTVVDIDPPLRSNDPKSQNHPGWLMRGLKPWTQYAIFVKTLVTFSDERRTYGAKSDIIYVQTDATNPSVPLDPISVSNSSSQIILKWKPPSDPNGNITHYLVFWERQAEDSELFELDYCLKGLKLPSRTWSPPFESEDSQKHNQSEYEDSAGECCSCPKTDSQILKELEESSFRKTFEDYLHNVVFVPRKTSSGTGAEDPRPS
Insulin receptor (Homo sapiens), sequence (P06213 763-1382 limits assumed): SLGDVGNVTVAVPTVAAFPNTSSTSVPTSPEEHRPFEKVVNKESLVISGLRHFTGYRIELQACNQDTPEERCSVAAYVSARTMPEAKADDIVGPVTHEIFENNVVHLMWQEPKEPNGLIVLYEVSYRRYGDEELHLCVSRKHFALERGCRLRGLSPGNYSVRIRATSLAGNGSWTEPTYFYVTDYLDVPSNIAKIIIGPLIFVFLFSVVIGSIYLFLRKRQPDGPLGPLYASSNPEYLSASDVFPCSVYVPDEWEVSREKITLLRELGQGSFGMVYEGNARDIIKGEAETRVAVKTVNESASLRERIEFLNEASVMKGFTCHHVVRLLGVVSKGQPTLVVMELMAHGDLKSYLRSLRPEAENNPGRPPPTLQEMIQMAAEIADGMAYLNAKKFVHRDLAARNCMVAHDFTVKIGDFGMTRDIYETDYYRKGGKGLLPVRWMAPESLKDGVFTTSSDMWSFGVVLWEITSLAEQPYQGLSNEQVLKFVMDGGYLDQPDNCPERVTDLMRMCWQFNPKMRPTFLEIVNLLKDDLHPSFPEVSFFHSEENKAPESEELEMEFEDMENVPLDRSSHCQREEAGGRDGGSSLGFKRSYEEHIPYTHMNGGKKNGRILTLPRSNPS

[20] = biological target: 5'-AMP-activated protein kinase catalytic subunit alpha-2 (Homo sapiens) (UniProt P54646); assay: Inhibition of AMPK at 10 uM
[21] = biological target: Mitogen-activated protein kinase kinase kinase kinase 4 (Homo sapiens) (UniProt O95819); assay: Inhibition of HGK at 10 uM
Mitogen-activated protein kinase kinase kinase kinase 4 (Homo sapiens), sequence (O95819 2-1239 limits assumed): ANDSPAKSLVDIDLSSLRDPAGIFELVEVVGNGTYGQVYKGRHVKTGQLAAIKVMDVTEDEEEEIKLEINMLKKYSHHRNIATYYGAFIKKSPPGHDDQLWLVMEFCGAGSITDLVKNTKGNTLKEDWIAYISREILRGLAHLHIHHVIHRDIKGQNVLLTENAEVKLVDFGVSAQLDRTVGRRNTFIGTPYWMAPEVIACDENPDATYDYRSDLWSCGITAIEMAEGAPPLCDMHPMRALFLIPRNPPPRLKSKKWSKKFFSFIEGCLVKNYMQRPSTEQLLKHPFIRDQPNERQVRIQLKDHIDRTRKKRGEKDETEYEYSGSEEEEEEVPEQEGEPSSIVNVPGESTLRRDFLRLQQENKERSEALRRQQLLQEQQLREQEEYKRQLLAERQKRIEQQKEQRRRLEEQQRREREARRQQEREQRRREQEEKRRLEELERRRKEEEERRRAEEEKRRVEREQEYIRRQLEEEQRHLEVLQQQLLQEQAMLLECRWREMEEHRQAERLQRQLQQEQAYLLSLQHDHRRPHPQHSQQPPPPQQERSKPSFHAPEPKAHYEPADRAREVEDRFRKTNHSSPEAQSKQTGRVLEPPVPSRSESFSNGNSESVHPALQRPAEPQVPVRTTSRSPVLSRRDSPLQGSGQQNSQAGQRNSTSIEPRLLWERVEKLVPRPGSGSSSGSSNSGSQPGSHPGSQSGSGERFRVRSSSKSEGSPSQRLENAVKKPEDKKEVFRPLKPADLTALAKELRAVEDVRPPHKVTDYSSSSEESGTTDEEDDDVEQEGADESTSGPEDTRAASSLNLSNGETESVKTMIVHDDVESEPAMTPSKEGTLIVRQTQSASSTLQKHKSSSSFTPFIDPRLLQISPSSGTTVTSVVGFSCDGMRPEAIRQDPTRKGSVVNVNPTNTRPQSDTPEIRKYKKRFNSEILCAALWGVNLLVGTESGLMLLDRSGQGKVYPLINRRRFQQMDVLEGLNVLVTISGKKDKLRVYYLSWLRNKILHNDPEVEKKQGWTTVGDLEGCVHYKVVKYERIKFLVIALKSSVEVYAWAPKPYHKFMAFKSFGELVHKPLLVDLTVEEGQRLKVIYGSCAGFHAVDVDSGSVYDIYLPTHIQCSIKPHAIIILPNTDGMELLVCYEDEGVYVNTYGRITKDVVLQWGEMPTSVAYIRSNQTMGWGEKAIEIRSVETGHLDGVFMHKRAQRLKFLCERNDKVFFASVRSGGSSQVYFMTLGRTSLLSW

[22] = test system: U-937; assay: Induction of apoptosis in human U937 cells assessed as late apoptotic cells at 10 uM after 18 hrs by annexinV-propidium iodide staining-based flow cytometric analysis (reference value: 7.8%); format: functional
[23] = test system: U-937; assay: Induction of apoptosis in human U937 cells assessed as necrotic cells at 3 uM after 18 hrs by annexinV-propidium iodide staining-based flow cytometric analysis (reference value: 0.7%); format: functional
[24] = test system: U-937; assay: Cell cycle arrest in human U937 cells assessed as accumulation at S-phase after 24 hrs by propidium iodide staining-based flow cytometric analysis; format: functional; method in brief: as §1
[25] = biological target: Cyclin-dependent kinase 2 (Homo sapiens) (UniProt P24941); assay: Inhibition of CDK2 at 10 uM
[26] = test system: U-937; assay: Induction of apoptosis in human U937 cells assessed as viable cells at 3 uM after 3 hrs by annexinV-propidium iodide staining-based flow cytometric analysis (reference value: 86.3%); format: functional; conditions: U-937, 3 h, read-out: Activity
[27] = test system: U-937; assay: Growth inhibition of human U937 cells after 24 hrs by MTS assay; format: functional, cell-based; conditions: U-937, 24 h
Method in brief: (§2)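 Cells in RPMI 1640 with 10% heat-inactivated FBS, seeded 2 × 10⁴ cells/well and exposed 24 h. MTS reagent added, then 1 h further incubation at 37 °C, 5% CO₂. Formazan absorbance read at 490 nm. Viability expressed as percentage of untreated controls.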

[28] = biological target: RAF proto-oncogene serine/threonine-protein kinase (Homo sapiens) (UniProt P04049); assay: Inhibition of […] phosphorylation in human U937 cells 1 to 10 uM after 1 hr by Western blot analysis; format: cell-based; conditions: U-937
Method in brief: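 U937 cells at 5 × 10^5/mL were exposed to compound for 1 h, then sonicated in SDS/DTT sample buffer with protease inhibitors plus 1 mM orthovanadate and pyrophosphate, and boiled 5 min. Blots were blocked in 5% milk, probed with primary antibody overnight at 4 °C and 1:2000 HRP secondary, and read by chemiluminescence. α-Tubulin reprobe served as loading control. Blots shown represent one of three experiments.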

[29] = test system: PC-3; assay: Growth inhibition of human PC3 cells after 24 hrs by MTS assay; format: functional, cell-based; method in brief: as §2

NCCN1C(=O)S/C(=C\CCC2CCCCC2)C1=O
inhibition [1]: 8%
Activity [2]: 15%
Activity [3]: 1.4%
inhibition [4]: 9%
inhibition [5]: Active
inhibition [6]: Active
viability at 10 µM [7]: 42.9%
inhibition [8]: 3%
Activity [9]: 31.4%
inhibition [10]: 21%
inhibition [11]: inactive
inhibition [12]: 8%
Activity [13]: 3.5%
Activity [14]: 23%
inhibition [15]: -5%
Activity [16]: 16.5%
Activity [17]: 23.8%
viability at 10 µM [18]: 40.2%
inhibition [19]: -2%
inhibition [20]: 76%
inhibition [21]: -1%
Activity [22]: 40.9%
Activity [23]: 0.7%
Activity [24]: Dose-dependent effect
inhibition [25]: -2%
viability at 3 µM [26]: 86.9%
IC50 [27]: 3.4 µM
inhibition [28]: Active
growth inhibition (GI) [29]: Active
